pIC50, pKi: −log10 of the molar value.
What was measured:
[1] = target: 5-hydroxytryptamine receptor 6 (Homo sapiens, UniProt P50406); assay: Displacement of [3H]LSD from human 5-HT6 receptor expressed in HEK cells by radioligand binding assay relative to control; type: cell-based; design: concentration or dose not given beside the values; details: concentration not given here
[2] = tested on: Lewis lung carcinoma cell line; assay: Cytotoxicity against mouse LLC cells harboring […] assessed as reduction in cell viability after 48 hrs by MTT assay; type: functional, cell-based
How it was run: (§1)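 Cells exposed to compounds; viability read at 24, 48 and 72 h. Every experiment run in triplicate.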

D(2) dopamine receptor = D(2) dopamine receptor (Homo sapiens, UniProt P14416); assay: Displacement of [3H]N-methylspiperone from human dopamine D2 receptor expressed in stable fibroblast cells by radioligand binding assay relative to control; type: cell-based; design: concentration or dose not given beside the values; details: concentration not given here
Sequence of D(2) dopamine receptor (P14416 whole entry): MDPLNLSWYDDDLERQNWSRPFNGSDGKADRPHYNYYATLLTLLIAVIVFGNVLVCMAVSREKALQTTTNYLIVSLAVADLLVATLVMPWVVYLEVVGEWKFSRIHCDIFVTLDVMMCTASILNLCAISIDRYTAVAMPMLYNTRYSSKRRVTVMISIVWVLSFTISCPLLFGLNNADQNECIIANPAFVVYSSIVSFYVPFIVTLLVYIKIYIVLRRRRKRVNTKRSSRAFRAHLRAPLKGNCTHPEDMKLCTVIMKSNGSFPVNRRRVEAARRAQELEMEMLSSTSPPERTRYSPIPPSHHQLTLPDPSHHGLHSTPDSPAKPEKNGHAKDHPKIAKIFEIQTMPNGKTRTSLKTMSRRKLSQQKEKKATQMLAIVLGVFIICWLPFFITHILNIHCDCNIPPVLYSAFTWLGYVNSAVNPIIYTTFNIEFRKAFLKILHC

[3] = target: 5-hydroxytryptamine receptor 7 (Homo sapiens, UniProt P34969); assay: Displacement of [3H]LSD from human 5-HT7A receptor expressed in HEK cells by radioligand binding assay; type: cell-based
[4] = target: T1, Delta-type opioid receptor (Homo sapiens, UniProt P41143); assay: Displacement of [3H]DADLE from human DOR expressed in HEK cells by radioligand binding assay relative to control; type: cell-based; design: concentration or dose not given beside the values; details: concentration not given here
[5] = target: T2, D(4) dopamine receptor (Homo sapiens) (UniProt P21917); assay: Displacement of [3H]N-methylspiperone from human dopamine D4 receptor by radioligand binding assay relative to control; design: concentration or dose not given beside the values; details: concentration not given here
T2 sequence (whole entry): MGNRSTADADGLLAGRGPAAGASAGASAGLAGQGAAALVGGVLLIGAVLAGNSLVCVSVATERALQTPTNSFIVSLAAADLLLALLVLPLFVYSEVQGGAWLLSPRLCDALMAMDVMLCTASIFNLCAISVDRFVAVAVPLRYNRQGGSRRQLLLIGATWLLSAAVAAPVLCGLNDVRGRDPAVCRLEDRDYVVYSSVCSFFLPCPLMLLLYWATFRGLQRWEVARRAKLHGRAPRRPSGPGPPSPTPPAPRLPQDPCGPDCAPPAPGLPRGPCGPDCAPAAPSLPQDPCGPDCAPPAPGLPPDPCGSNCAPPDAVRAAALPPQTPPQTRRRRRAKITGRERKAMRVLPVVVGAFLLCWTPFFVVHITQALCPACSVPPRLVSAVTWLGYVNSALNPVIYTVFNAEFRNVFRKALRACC

MDA-MB-231 = assay: Cytotoxicity against human MDA-MB-231 cells assessed as reduction in cell viability after 48 hrs by MTT assay; type: functional, cell-based; details: MDA-MB-231, 48 h; how it was run: as §1
D(3) dopamine receptor [6] = target: T3, D(3) dopamine receptor (Homo sapiens, UniProt P35462); assay: Displacement of [3H]N-methylspiperone from human dopamine D3 receptor expressed in HEK293T cells by radioligand binding assay relative to control; type: cell-based; design: concentration or dose not given beside the values; details: concentration not given here
T3 sequence (P35462 whole entry): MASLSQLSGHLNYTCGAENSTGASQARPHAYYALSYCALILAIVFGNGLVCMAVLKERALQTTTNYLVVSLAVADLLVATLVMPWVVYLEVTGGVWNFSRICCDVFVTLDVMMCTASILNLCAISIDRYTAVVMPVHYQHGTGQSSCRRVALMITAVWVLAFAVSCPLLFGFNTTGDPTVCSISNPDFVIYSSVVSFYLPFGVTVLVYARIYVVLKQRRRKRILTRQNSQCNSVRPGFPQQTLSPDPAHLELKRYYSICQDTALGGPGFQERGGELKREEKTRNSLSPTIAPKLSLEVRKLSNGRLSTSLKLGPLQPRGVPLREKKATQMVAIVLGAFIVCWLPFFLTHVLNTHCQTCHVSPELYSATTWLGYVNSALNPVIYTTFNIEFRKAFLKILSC

NIH3T3 = assay: Cytotoxicity against mouse NIH/3T3 cells assessed as reduction in cell viability after 72 hrs by MTT assay; type: cell-based; details: NIH3T3, 72 h; how it was run: as §1
D(3) dopamine receptor [7] = target: T3, D(3) dopamine receptor; assay: Displacement of [3H]N-methylspiperone from human dopamine D3 receptor expressed in HEK293T cells by radioligand binding assay; type: cell-based
[8] = target: Kappa-type opioid receptor (Homo sapiens, UniProt P41145); assay: Displacement of [3H]U69593 from KOR (unknown origin) expressed in HEK cells by radioligand binding assay; type: cell-based
[9] = target: 5-hydroxytryptamine receptor 2B (Homo sapiens, UniProt P41595); assay: Displacement of [3H]LSD from human 5-HT2B receptor expressed in HEK cells by radioligand binding assay relative to control; type: cell-based; design: concentration or dose not given beside the values; details: concentration not given here
Sequence of 5-hydroxytryptamine receptor 2B (P41595 whole entry): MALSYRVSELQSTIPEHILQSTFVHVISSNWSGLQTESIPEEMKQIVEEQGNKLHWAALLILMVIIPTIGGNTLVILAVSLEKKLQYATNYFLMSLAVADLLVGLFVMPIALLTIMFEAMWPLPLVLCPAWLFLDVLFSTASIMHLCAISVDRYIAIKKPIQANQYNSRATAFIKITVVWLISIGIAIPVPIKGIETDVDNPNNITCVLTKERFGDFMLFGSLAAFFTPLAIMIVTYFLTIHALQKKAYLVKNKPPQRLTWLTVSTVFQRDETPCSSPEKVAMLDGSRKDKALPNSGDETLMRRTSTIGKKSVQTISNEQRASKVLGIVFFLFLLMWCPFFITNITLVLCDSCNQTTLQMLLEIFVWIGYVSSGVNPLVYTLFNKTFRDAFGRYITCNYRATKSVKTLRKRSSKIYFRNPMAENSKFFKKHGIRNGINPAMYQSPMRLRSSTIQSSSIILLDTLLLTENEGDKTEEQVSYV

[10] = target: 5-hydroxytryptamine receptor 2A (Homo sapiens, UniProt P28223); assay: Displacement of [3H]Ketanserin from 5-HT2A receptor (unknown origin) by radioligand binding assay
Sequence of 5-hydroxytryptamine receptor 2A (P28223 whole entry): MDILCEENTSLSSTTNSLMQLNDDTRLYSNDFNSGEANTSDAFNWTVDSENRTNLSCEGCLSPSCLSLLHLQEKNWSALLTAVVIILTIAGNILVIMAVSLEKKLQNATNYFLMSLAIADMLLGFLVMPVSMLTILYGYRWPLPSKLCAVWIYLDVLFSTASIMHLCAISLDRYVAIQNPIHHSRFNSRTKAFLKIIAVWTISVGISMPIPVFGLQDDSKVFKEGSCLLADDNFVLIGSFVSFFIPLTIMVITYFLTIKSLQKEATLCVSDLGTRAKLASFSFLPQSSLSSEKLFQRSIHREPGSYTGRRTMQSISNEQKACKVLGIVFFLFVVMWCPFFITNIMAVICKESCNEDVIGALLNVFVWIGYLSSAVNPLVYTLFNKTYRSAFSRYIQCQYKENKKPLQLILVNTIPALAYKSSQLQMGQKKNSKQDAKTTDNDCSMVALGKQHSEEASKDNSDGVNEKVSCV

[11] = target: T4, 5-hydroxytryptamine receptor 2C (Homo sapiens) (UniProt P28335); assay: Displacement of [3H]Mesulergine from human 5-HT2C receptor expressed in HEK293FlpIN cells by radioligand binding assay relative to control; type: cell-based; design: concentration or dose not given beside the values; details: concentration not given here
T4 sequence (whole entry): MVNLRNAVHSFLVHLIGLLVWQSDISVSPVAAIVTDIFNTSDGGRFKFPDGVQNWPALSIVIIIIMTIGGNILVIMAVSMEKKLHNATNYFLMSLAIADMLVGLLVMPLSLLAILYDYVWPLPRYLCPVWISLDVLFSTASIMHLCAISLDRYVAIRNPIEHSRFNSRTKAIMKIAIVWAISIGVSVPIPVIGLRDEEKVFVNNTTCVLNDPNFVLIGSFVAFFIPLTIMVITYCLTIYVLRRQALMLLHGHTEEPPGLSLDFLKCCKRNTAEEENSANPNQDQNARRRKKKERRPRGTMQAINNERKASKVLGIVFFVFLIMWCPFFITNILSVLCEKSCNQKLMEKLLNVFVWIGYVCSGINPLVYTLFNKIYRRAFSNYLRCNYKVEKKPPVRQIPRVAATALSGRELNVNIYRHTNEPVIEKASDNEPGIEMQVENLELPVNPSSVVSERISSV

Mu-type opioid receptor = Mu-type opioid receptor (Homo sapiens, UniProt P35372); assay: Displacement of [3H]DAMGO from human MOR expressed in HEK cells by radioligand binding assay relative to control; type: cell-based; design: concentration or dose not given beside the values; details: concentration not given here
Sequence of Mu-type opioid receptor (P35372 whole entry): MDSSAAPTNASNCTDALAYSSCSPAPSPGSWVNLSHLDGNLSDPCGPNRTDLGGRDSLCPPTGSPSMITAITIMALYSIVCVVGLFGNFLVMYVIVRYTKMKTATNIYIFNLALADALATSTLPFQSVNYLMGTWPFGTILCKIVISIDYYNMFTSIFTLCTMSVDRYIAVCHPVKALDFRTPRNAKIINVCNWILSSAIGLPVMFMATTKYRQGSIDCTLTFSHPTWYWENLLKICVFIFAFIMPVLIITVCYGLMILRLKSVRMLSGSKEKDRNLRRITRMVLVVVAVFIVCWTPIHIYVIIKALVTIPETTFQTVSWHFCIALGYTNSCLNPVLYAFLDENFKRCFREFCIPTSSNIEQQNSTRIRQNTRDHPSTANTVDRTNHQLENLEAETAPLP

[12] = target: T1, Delta-type opioid receptor; assay: Displacement of [3H]DADLE from human DOR expressed in HEK cells by radioligand binding assay; type: cell-based; details: for pKi: read-out: Ki
[13] = target: 5-hydroxytryptamine receptor 1D (Homo sapiens, UniProt P28221); assay: Displacement of [3H]5-CT from human 5-HT1D receptor expressed in HEK293T cells by radioligand binding assay relative to control; type: cell-based; design: concentration or dose not given beside the values; details: concentration not given here
[14] = target: T5, Sodium-dependent noradrenaline transporter (Homo sapiens, UniProt P23975); assay: Displacement of [3H]Nisoxetine from human NET expressed in HEK cells by radioligand binding assay; type: cell-based
T5 sequence (P23975 whole entry): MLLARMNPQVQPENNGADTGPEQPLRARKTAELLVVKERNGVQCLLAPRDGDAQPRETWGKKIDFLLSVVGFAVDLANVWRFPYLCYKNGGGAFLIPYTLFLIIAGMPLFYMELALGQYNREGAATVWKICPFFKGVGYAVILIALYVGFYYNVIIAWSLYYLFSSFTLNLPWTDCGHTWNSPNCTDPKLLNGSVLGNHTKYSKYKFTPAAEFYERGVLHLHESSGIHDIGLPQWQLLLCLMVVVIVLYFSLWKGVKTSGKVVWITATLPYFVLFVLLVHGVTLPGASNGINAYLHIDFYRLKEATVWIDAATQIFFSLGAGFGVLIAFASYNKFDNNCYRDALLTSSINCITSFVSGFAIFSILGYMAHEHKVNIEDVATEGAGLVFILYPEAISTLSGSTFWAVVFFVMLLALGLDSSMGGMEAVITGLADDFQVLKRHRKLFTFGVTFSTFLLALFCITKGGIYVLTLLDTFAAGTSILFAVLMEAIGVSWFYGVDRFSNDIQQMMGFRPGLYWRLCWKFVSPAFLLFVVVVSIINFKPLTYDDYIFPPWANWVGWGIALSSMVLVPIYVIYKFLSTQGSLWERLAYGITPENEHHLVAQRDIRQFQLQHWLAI

D(1A) dopamine receptor [15] = target: T6, D(1A) dopamine receptor (Homo sapiens, UniProt P21728); assay: Displacement of [3H]SCH23390 from human dopamine D1 receptor expressed in HEK293T cells by radioligand binding assay relative to control; type: cell-based; design: concentration or dose not given beside the values; details: concentration not given here
T6 sequence (P21728 whole entry): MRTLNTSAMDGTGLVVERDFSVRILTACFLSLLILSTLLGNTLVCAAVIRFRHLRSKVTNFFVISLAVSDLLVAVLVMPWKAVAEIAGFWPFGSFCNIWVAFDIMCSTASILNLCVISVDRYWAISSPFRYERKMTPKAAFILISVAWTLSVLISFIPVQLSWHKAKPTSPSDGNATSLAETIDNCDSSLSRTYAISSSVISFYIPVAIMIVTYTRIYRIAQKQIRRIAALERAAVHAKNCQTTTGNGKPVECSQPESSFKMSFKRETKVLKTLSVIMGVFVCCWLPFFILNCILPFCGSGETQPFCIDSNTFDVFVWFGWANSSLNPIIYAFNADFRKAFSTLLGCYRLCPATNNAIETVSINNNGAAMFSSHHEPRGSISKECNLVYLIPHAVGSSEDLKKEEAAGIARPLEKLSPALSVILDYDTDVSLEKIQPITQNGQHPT

D(1A) dopamine receptor [16] = target: T6, D(1A) dopamine receptor; assay: Displacement of [3H]SCH23390 from human dopamine D1 receptor expressed in HEK293T cells by radioligand binding assay; type: cell-based
[17] = target: T5, Sodium-dependent noradrenaline transporter; assay: Displacement of [3H]Nisoxetine from human NET expressed in HEK cells by radioligand binding assay relative to control; type: cell-based
D(1B) dopamine receptor = D(1B) dopamine receptor (Homo sapiens, UniProt P21918); assay: Displacement of [3H]SCH23390 from human dopamine D5 receptor expressed in HEK293T cells by radioligand binding assay; type: cell-based
Sequence of D(1B) dopamine receptor (P21918 whole entry): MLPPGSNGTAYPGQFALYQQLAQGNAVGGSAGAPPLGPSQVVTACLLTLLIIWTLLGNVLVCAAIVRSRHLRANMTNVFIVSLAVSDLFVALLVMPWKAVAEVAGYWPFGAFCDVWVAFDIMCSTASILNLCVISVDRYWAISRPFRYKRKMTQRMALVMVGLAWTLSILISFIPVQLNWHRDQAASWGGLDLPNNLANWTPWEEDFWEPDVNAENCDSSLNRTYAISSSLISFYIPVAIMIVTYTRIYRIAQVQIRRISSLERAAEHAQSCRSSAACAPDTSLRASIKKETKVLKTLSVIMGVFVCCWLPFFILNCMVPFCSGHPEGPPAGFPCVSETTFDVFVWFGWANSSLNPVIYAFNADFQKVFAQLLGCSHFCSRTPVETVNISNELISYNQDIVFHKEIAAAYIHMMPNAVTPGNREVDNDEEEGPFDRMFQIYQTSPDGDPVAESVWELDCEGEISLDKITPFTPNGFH

[18] = target: Sodium-dependent serotonin transporter (Homo sapiens, UniProt P31645); assay: Displacement of [3H]Citalopram from human SERT expressed in HEK cells by radioligand binding assay relative to control; type: cell-based
Sequence of Sodium-dependent serotonin transporter (P31645 whole entry): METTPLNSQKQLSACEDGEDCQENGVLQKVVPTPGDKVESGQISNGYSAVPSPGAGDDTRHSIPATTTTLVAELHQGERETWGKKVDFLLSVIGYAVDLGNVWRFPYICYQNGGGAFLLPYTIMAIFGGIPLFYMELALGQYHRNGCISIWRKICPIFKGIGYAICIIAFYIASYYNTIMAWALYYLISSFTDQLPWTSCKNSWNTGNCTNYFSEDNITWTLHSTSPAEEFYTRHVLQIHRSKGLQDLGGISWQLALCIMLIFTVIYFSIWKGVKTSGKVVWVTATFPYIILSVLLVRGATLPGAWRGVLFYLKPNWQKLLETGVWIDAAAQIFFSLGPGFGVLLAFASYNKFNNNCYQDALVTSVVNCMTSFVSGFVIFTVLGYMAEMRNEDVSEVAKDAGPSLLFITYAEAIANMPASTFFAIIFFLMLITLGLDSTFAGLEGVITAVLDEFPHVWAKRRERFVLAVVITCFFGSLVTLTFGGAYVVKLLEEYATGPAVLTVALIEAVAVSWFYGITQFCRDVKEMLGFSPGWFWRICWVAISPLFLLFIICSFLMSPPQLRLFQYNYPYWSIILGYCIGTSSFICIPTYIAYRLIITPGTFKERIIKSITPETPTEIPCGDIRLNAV

[19] = target: Sodium-dependent dopamine transporter (Homo sapiens, UniProt Q01959); assay: Displacement of [3H]WIN35428 from human DAT expressed in HEK cells by radioligand binding assay; type: cell-based
Sequence of Sodium-dependent dopamine transporter (Q01959 whole entry): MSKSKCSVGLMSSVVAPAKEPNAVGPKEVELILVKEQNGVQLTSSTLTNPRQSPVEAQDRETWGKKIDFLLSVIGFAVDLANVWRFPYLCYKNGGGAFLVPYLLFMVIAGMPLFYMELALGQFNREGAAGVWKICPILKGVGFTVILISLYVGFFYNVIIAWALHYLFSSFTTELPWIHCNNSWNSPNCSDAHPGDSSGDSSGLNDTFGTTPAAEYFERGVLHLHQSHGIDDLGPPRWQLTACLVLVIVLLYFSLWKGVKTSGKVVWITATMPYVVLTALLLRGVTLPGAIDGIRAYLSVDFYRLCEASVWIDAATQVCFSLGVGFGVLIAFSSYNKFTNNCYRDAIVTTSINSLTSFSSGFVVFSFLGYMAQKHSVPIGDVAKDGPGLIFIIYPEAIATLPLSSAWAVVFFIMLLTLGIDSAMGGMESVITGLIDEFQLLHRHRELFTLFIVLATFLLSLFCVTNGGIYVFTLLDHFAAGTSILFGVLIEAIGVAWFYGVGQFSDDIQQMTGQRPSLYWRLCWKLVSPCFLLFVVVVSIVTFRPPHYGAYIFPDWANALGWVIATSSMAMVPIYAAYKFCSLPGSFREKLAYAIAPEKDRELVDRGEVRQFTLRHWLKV

[20] = Drug distribution in C57BL/6J mouse lung at 5 mg/kg, ip treated daily for 7 consecutive days measured after 24 hrs post last dose by LC/MS/MS analysis; type: ADME, organism-based; details: in vivo
How it was run: (§2)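 Female C57BL6 mice dosed 5 mg/kg i.p. once daily for seven consecutive days; sacrificed 24 h after last injection, organs stored at −80 °C. Plasma, brain, lungs and adipose tissue analysed by LC-MS/MS for drug concentration (nM); n = 5.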

[21] = Drug distribution in C57BL/6J mouse adipose tissue at 5 mg/kg, ip treated daily for 7 consecutive days measured after 24 hrs post last dose by LC/MS/MS analysis; type: ADME, organism-based; details: in vivo; how it was run: as §2

Row | Compound | inhibition [1] [%] | pIC50 [2] | inhibition (D(2) dopamine receptor) [%] | pKi [3] | inhibition [4] [%] | inhibition [5] [%] | pIC50 (MDA-MB-231) | inhibition (D(3) dopamine receptor [6]) [%] | pIC50 (NIH3T3) | pKi (D(3) dopamine receptor [7]) | pKi [8] | inhibition [9] [%] | pKi [10] | inhibition [11] [%] | inhibition (Mu-type opioid receptor) [%] | pKi [12] | inhibition [13] [%] | pKi [14] | inhibition (D(1A) dopamine receptor [15]) [%] | pKi (D(1A) dopamine receptor [16]) | other results
1 | OC1(c2ccc(Cl)c(C(F)(F)F)c2)CCN(CCCC=C(c2ccc(F)cc2)c2ccc(F)cc2)CC1 | 54.4 | 4.92 | 87.3 | 5.00 | 74.1 | 87.8 | 4.83 | 87.1 | 5.15 | 6.26 | 5.99 | 91.8 | 5.96 | 77.2 | 90.6 |  |  |  |  |  | 
2 | OC1(c2ccc(Cl)c(C(F)(F)F)c2)CCN(CCCCN(c2ccc(F)cc2)c2ccc(F)cc2)CC1 | 68 | 4.97 | 65.8 | 6.09 | 68.9 | 86.1 | 4.94 | 82.5 | 5.19 | 6.11 | 5.00 | 82.4 | 5.22 | 77.5 | 61.5 | 5.00 | 70.6 | 6.34 | 77.9 | 5.00 | inhibition (INH) [17]: 88.2%; pKi (D(1B) dopamine receptor): 6.13; inhibition (INH) [18]: 72.7%; pKi [19]: 5.00
3 | OC1(c2ccc(Cl)c(C(F)(F)F)c2)CCN(CCCC(c2ccc(F)cc2)c2ccc(F)cc2)CC1 [PENFLURIDOL] | 96 | 5.38 | 71.5 | 6.55 | 89.1 | 77.6 | 5.30 | 98.2 | 5.22 | 6.87 |  | 97.3 | 6.44 | 95.3 | 87 | 5.77 | 91.3 | 6.23 | 96.5 | 6.83 | Drug uptake [20]: Active; Drug uptake [21]: Active; inhibition (INH) [17]: 86.2%; pKi (D(1B) dopamine receptor): 6.90; inhibition (INH) [18]: 92.7%; pKi [19]: 5.77
4 | OC1(c2ccc(Cl)c(C(F)(F)F)c2)CCN(CCCC(c2ccccc2)c2ccccc2)CC1 | 72.8 | 5.18 | 100 | 6.49 | 82.7 | 98.9 | 5.06 | 97.4 | 5.01 | 7.21 | 5.88 | 92.5 | 6.00 | 82.9 | 90.3 | 5.82 | 83.3 | 6.29 | 97.2 | 6.87 | inhibition (INH) [17]: 90.6%; pKi (D(1B) dopamine receptor): 6.92; inhibition (INH) [18]: 83.7%; pKi [19]: 6.92
5 | OC1(c2ccc(Cl)c(C(F)(F)F)c2)CCN(CCCN(c2ccc(F)cc2)c2ccc(F)cc2)CC1 | 86.4 | 5.24 | 66.4 | 5.80 | 65.9 | 76.5 | 5.30 | 94.4 | 5.40 | 6.32 | 6.18 | 95.5 | 6.79 | 86.7 | 97.4 | 5.81 | 80.7 | 6.04 | 96.8 | 6.52 | inhibition (INH) [17]: 97.4%; pKi (D(1B) dopamine receptor): 6.36; inhibition (INH) [18]: 82.5%; pKi [19]: 5.92
6 | OC1(c2ccc(Cl)c(C(F)(F)F)c2)CCN(CCCCCc2ccc(F)cc2)CC1 | 24.7 | 4.92 | 81.8 | 5.95 |  | 89.2 | 4.92 | 77.8 | 5.01 |  | 5.77 |  | 6.05 | 57.7 | 86.2 |  | 50 |  |  |  | Ki [12]: Not Active
7 | OC1(c2ccc(Cl)c(C(F)(F)F)c2)CCN(CCCCC(c2ccc(F)cc2)c2ccc(F)cc2)CC1 | 80 | 5.39 | 99.2 | 6.01 | 84.5 | 96.9 | 5.24 | 95.7 | 5.39 | 6.68 | 5.57 | 93.3 | 6.00 | 89 | 89 | 5.85 | 79.3 | 7.11 | 92.6 | 6.10 | Drug uptake [20]: Active; Drug uptake [21]: Active; inhibition (INH) [17]: 98.3%; pKi (D(1B) dopamine receptor): 6.28; inhibition (INH) [18]: 92.5%; pKi [19]: 6.28
8 | COc1ccc(N(CCCCN2CCC(O)(c3ccc(Cl)c(C(F)(F)F)c3)CC2)c2ccc(OC)cc2)cc1 | 50 | 5.40 | 60 | 6.02 | 77.6 | 73 | 5.15 | 65.1 | 4.95 | 6.36 | 5.00 | 77.5 | 6.05 | 72.6 | 76.8 | 5.00 | 78.8 | 5.84 | 56.6 | 5.00 | Drug uptake [20]: Active; Drug uptake [21]: Active; inhibition (INH) [17]: 86.4%; pKi (D(1B) dopamine receptor): 6.21; inhibition (INH) [18]: 94%; pKi [19]: 6.21

Source: ChEMBL document CHEMBL4257579, “Analogs of penfluridol as chemotherapeutic agents with reduced central nervous system activity” (Bioorg Med Chem Lett, 2018)
